# Source: ChEMBL document CHEMBL1152833, “Synthesis of some novel N4-(naphtha[1,2-d]thiazol-2-yl)semicarbazides as potential anticonvulsants” (Eur J Med Chem, 2009)
# Active and inactive are the calls of the source.
# What was measured:
# [1] = system: Mus musculus; experiment: Anticonvulsant activity in ip dosed Swiss albino mouse assessed as minimum drug concentration required for inhibition of pentylenetetrazole-induced seizures in half or more of mouse after 4 hrs by scPTZ test; type: functional
# How it was run: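 Male Swiss albino mice (18–25 g) were dosed i.p. at 30, 100 and 300 mg/kg, examined at 0.5 and 4 h. PTZ 85 mg/kg (CD97) was given and the animals were […]. Protection meant absence of any threshold convulsion, i.e. clonic spasm lasting at least 5 s. The value is the minimum dose active in half or more of the mice.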
# [2] = system: Mus musculus; experiment: Toxicity to Swiss albino mouse assessed as occurrence of myoclonic jerks at 300 mg/kg, ip after 0.5 hrs; type: organism-based; parameters: dose 300 mg/kg, route intraperitoneal; conditions: in vivo
# [3] = system: Mus musculus; experiment: Neurotoxicity in ip dosed Swiss albino mouse assessed as minimum drug concentration required for falling off the rotarod by half or more of mouse after 4 hrs by rotarod test; type: toxicity, organism-based; conditions: in vivo
# How it was run: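 Rotarod test in male Swiss albino mice (18–25 g) after i.p. dosing at 30, 100 and 300 mg/kg, read at 0.5 and 4 h. Mice falling within 30 s in a pre-check were excluded. Neurotoxicity was scored as the minimum dose at which half or more of the mice fell off the rod.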
# [4] = system: Mus musculus; experiment: Neurotoxicity in Swiss albino mouse at 300 mg/kg, ip after 0.5 hrs by rotarod test; type: toxicity, organism-based; parameters: dose 300 mg/kg, route intraperitoneal; conditions: in vivo
# How it was run: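 Male Swiss albino mice (18-25 g) received the compound i.p. at 30, 100 or 300 mg/kg and were tested on the rotarod 0.5 and 4 h later. Mice were pre-checked, and any that fell off within 30 s were excluded. Neurotoxicity was scored as falling off the rod. The value is the minimum dose affecting half or more of the mice.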
# [5] = system: Mus musculus; experiment: Anticonvulsant activity in ip dosed Swiss albino mouse assessed as minimum drug concentration required for inhibition of maximal electroshock-induced seizure in half or more of mouse after 0.5 hrs by MES test; type: functional
# How it was run: (§1)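 Male Swiss albino mice (18–25 g) received compound i.p. at 30, 100 and 300 mg/kg. MES seizures were induced after 0.5 and 4 h, with a drop of 0.9% saline placed in the eye before the electrodes went on. Protection meant abolition of the hind-limb tonic extensor component. The tabulated value is the minimum dose protecting half or more of the mice.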
# [6] = system: Mus musculus; experiment: Anticonvulsant activity against maximal electroshock-induced seizures in Swiss albino mouse at 300 mg/kg, ip after 4 hrs by MES test; type: functional, organism-based; parameters: dose 300 mg/kg; how it was run: as §1
smiles,measurement,setting,value
C/C(=N\NC(=O)Nc1nc2c(ccc3ccccc32)s1)c1ccc(C)cc1,Activity,[1],300 mg/kg
same,Activity,[2],Toxic
same,Activity,[3],300 mg/kg
same,Activity,[4],Non-toxic
same,Activity,[5],300 mg/kg
same,Activity,[6],inactive
